ChEMBL document CHEMBL1146760, “3,4-Dihydronaphthalen-1(2H)-ones: novel ligands for the benzodiazepine site of alpha5-containing GABAA receptors” (Bioorg Med Chem Lett, 2004)

Legend:
[1] = molecular target: T1, GABA-A receptor; alpha-5/beta-3/gamma-2 (Homo sapiens) (UniProt P18507+P28472+P31644); assay: Percentage modulation of submaximal (EC20) response to GABA-A receptor alpha-5-beta-3-gamma-2 subunits expressed in mouse fibroblast L(tk-) cells; assay type: functional, cell-based
Procedure, shortened: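 Whole-cell patch clamp of mouse fibroblast L(tk⁻) cells stably expressing human α5β3γ2. Percentage maximum modulation of current relative to a submaximal (EC20) GABA response, taken from fitted concentration–response curves. Mean ± SEM of at least three individual curves.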

[2] = molecular target: T1, GABA-A receptor; alpha-5/beta-3/gamma-2 (Homo sapiens); assay: Percentage modulation of submaximal (EC20) response to GABA-A receptor alpha-5-beta-3-gamma-2 subunits expressed in Xenopus laevis oocytes; assay type: functional, cell-based; details: Oocyte
[3] = molecular target: T2, GABA-A receptor; alpha-3/beta-3/gamma-2 (Homo sapiens, UniProt P18507+P28472+P34903); assay: Inhibition of [3H]-Ro- 15-1788 binding to recombinant human gamma-aminobutyric-acid A receptor alpha-3-beta-3-gamma-2; assay type: protein-complex assay
T2 sequence (P18507 whole entry): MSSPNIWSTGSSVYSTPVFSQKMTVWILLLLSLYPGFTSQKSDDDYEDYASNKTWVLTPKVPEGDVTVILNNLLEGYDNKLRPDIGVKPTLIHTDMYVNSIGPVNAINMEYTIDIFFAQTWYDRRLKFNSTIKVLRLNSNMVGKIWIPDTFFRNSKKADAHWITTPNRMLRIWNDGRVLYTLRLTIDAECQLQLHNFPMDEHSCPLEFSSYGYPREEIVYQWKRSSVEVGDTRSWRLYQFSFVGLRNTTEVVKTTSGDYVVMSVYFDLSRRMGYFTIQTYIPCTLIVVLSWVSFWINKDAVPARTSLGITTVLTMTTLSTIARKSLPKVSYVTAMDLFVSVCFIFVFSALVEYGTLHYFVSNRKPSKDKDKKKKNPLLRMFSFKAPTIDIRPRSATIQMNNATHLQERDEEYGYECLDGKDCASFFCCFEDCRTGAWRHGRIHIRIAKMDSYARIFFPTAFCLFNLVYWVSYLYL
T2 sequence (P28472 whole entry): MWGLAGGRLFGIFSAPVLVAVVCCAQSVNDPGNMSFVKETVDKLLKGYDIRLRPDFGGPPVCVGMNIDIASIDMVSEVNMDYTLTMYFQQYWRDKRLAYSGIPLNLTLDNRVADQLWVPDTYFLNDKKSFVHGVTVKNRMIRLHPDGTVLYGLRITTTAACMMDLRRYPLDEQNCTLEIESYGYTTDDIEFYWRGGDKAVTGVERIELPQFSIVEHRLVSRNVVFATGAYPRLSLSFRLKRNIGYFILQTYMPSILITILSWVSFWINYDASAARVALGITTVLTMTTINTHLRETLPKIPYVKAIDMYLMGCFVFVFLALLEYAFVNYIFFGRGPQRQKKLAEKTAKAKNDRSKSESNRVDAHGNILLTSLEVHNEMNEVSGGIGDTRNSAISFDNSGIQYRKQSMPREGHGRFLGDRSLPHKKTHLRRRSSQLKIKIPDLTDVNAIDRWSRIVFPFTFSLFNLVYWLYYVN
T2 sequence (P34903 whole entry): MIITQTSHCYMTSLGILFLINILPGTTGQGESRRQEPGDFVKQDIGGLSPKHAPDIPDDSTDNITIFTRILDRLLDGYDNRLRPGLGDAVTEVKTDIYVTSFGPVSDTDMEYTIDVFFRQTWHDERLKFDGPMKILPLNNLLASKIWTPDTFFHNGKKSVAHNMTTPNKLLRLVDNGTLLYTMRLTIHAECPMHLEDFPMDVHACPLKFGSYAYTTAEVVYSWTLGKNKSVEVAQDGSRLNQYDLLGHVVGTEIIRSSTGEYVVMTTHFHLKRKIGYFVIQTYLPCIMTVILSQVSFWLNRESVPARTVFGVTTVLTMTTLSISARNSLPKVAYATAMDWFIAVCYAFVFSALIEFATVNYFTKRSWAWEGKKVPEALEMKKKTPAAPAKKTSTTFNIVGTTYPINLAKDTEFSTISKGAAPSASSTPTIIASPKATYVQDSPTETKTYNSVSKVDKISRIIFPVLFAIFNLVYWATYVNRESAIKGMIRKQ
Procedure, shortened: (§1)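 Displacement of [3H]Ro 15-1788 from recombinant human GABAA receptor subtypes; Ki reported as mean ± SEM of at least three independent determinations, or mean of two determinations with both individual values shown.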

[4] = molecular target: T3, GABA-A receptor; alpha-2/beta-3/gamma-2 (Homo sapiens, UniProt P18507+P28472+P47869); assay: Inhibition of [3H]-Ro- 15-1788 binding to recombinant human gamma-aminobutyric-acid A receptor alpha-2-beta-3-gamma-2; assay type: protein-complex assay; procedure, shortened: as §1
T3 sequence (P18507 whole entry): T2 sequence (P18507 whole entry)
T3 sequence (P28472 whole entry): T2 sequence (P28472 whole entry)
T3 sequence (P47869 whole entry): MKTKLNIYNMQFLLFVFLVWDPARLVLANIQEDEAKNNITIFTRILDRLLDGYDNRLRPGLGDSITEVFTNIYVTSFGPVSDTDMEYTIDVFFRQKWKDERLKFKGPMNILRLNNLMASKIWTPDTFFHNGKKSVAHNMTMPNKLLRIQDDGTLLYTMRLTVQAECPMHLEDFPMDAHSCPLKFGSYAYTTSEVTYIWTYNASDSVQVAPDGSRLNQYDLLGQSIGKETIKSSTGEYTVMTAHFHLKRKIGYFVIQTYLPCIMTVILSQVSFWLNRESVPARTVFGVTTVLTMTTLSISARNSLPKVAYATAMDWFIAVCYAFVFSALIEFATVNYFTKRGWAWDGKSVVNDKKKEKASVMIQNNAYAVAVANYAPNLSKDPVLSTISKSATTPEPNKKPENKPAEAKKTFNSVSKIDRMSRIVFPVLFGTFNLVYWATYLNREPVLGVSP

[5] = molecular target: T4, Gamma-aminobutyric acid receptor subunit alpha-5 (Homo sapiens) (UniProt P31644); assay: Selectivity for GABA-A receptor alpha-5 subunit over alpha1,2,3 (range 6-8)
T4 sequence (whole entry): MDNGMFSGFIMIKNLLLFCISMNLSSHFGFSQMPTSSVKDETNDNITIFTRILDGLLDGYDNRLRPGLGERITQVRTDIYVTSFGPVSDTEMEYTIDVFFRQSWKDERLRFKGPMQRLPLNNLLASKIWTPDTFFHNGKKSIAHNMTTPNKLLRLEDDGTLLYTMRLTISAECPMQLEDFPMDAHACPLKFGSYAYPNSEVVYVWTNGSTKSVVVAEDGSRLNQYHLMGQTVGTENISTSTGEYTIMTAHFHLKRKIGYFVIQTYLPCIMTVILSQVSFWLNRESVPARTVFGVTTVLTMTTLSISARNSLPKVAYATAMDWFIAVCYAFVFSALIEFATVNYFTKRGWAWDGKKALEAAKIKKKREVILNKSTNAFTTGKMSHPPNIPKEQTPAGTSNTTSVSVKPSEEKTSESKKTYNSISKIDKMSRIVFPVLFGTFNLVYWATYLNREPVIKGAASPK

[6] = molecular target: T5, GABA-A receptor; alpha-5/beta-3/gamma-2 (Homo sapiens, UniProt P18507+P28472+P31644); assay: Inhibition of [3H]-Ro- 15-1788 binding to human GABA-A receptor alpha-5-beta-3-gamma-2 subunits; assay type: protein-complex assay; procedure, shortened: as §1
T5 sequence (P18507 whole entry): T2 sequence (P18507 whole entry)
T5 sequence (P28472 whole entry): T2 sequence (P28472 whole entry)
T5 sequence (P31644 whole entry): T4 sequence (whole entry)

[7] = molecular target: T6, GABA-A receptor; alpha-1/beta-3/gamma-2 (Homo sapiens, UniProt P14867+P18507+P28472); assay: Inhibition of [3H]-Ro- 15-1788 binding to recombinant human gamma-aminobutyric-acid A receptor alpha-1-beta-3-gamma-2; assay type: protein-complex assay; procedure, shortened: as §1
T6 sequence (P14867 whole entry): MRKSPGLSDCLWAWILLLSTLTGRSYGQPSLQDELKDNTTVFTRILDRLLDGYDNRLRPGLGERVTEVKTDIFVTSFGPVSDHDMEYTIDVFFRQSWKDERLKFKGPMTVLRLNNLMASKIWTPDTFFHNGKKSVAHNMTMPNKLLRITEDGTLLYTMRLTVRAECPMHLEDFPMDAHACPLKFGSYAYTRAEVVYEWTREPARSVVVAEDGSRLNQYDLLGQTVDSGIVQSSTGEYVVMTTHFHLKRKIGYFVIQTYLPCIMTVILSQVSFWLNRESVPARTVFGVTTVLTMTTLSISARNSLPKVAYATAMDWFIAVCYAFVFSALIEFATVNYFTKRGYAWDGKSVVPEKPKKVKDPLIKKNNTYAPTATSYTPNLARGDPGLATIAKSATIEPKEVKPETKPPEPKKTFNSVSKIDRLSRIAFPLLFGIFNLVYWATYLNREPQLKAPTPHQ
T6 sequence (P18507 whole entry): T2 sequence (P18507 whole entry)
T6 sequence (P28472 whole entry): T2 sequence (P28472 whole entry)

[8] = molecular target: T4, Gamma-aminobutyric acid receptor subunit alpha-5 (Homo sapiens); assay: Selectivity for GABA-A receptor alpha-5 subunit over alpha1,2,3 (range 6-14)
[9] = molecular target: T4, Gamma-aminobutyric acid receptor subunit alpha-5 (Homo sapiens); assay: Selectivity for GABA-A receptor alpha-5 subunit over alpha1,2,3
[10] = molecular target: T4, Gamma-aminobutyric acid receptor subunit alpha-5 (Homo sapiens); assay: Selectivity for GABA-A receptor alpha-5 subunit over alpha1,2,3 (range 3-12)
[11] = molecular target: T4, Gamma-aminobutyric acid receptor subunit alpha-5 (Homo sapiens); assay: Selectivity for GABA-A receptor alpha-5 subunit over alpha1,2,3 (range 14-35)
[12] = molecular target: T4, Gamma-aminobutyric acid receptor subunit alpha-5 (Homo sapiens); assay: Selectivity for GABA-A receptor alpha-5 subunit over alpha1,2,3 (range 7-13)
[13] = molecular target: T4, Gamma-aminobutyric acid receptor subunit alpha-5 (Homo sapiens); assay: Selectivity for GABA-A receptor alpha-5 subunit over alpha1,2,3 (range 5-11)
[14] = molecular target: T4, Gamma-aminobutyric acid receptor subunit alpha-5 (Homo sapiens); assay: Selectivity for GABA-A receptor alpha-5 subunit over alpha1,2,3 (range 5-15)
[15] = molecular target: T4, Gamma-aminobutyric acid receptor subunit alpha-5 (Homo sapiens); assay: Selectivity for GABA-A receptor alpha-5 subunit over alpha1,2,3 (range 10-13)
[16] = molecular target: T4, Gamma-aminobutyric acid receptor subunit alpha-5 (Homo sapiens); assay: Selectivity for GABA-A receptor alpha-5 subunit over alpha1,2,3 (range 16-38)
[17] = molecular target: T4, Gamma-aminobutyric acid receptor subunit alpha-5 (Homo sapiens); assay: Selectivity for GABA-A receptor alpha5 subunit over alpha1,2,3 (range 5-9)

| SMILES | Efficacy [1] [%] | Efficacy [2] [%] | Ki [3] [nM] | Ki [4] [nM] | Ki [6] [nM] | Ki [7] [nM] | further results |
| --- | --- | --- | --- | --- | --- | --- | --- |
| CCc1c(C(=O)OC)ncc2[nH]c3cc(OC)c(OC)cc3c12 | -57 | -34 |  |  |  |  |  |
| CSc1ccc(-c2ccccn2)c2c1C(=O)CC(C)C2 (stereo not given) |  | -5 | 42 | 63 | 7.5 | 63 | Selectivity [5]: 8 |
| CCSc1ccc(-c2ncco2)c2c1C(=O)CC(C)C2 (stereo not given) |  | 5 | 16 | 38 | 2.6 | 37 | Selectivity [8]: 14 |
| CCSc1ccc(-c2cccc[n+]2[O-])c2c1C(=O)CC(C)C2 (stereo not given) | 80 |  | 286 | 271 | 25 | > 300 | Selectivity [9]: > 11 |
| CSc1ccc(-c2ccccn2)c2c1C(=O)CC(C)(C)C2 | -32 |  | 59 | 60 | 19 | 229 | Selectivity [10]: 12 |
| CC1CC(=O)c2c(SCc3cn[nH]n3)ccc(-c3nccs3)c2C1 (stereo not given) | 6 |  | 36 | 57 | 2.6 | 92 | Selectivity [11]: 35 |
| CCSc1ccc(-c2ccccn2)c2c1C(=O)CC(C)C2 (stereo not given) |  | 2 | 15 | 13 | 1.9 | 25 | Selectivity [12]: 13 |
| CC1CC(=O)c2c(Sc3cccs3)ccc(-c3ccccn3)c2C1 (stereo not given) |  | 50 | 4.5 | 5.4 | 0.5 | 2.3 | Selectivity [13]: 11 |
| CCSc1ccc(-c2ccccn2)c2c1C(=O)CCC2 |  |  | > 300 | > 300 | 103 | > 300 | Selectivity [9]: > 3 |
| CNC1=Nc2ccc(Cl)cc2C(c2ccccc2)=[N+]([O-])C1 | 99 | 134 |  |  |  |  |  |
| CCSc1ccc(-c2nccs2)c2c1C(=O)CC(C)C2 (stereo not given) |  | -8 | 12 | 15 | 1 | 5.4 | Selectivity [14]: 15 |
| COc1nc(CSc2ccc(-c3nccs3)c3c2C(=O)CC(C)C3)ns1 (stereo not given) | 57 |  | 35 | 34 | 3.2 | 40 | Selectivity [15]: 13 |
| CC1CC(=O)c2c(SCc3ncn(C)n3)ccc(-c3nccs3)c2C1 (stereo not given) | 29 |  | 16 | 20 | 1 | 38 | Selectivity [16]: 38 |
| CCSc1ccc(-c2cnccn2)c2c1C(=O)CC(C)C2 (stereo not given) |  | 2 | 13 | 19 | 2.1 | 11 | Selectivity [17]: 9 |
